Measurements as given in ChEMBL document CHEMBL3091336, “Analogs of the Allosteric Heat Shock Protein 70 (Hsp70) Inhibitor, MKT-077, as Anti-Cancer Agents” (ACS Med Chem Lett, 2013).
Active and inactive are the calls of the source. No cut-off for these calls is given here.

Key:
MDA-MB-231 [1] = experiment: Inhibition of HSP70 in human MDA-MB-231 cells assessed as reduction of Akt1 level at 0.6 to 10 uM after 24 hrs by Western blot analysis; format: cell-based
Summary of the method: (§1)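 MCF7 or MDA-MB-231 cells treated for 24 h across a range of concentrations. Lysates probed by Western blot for the Hsp70 clients p53, Akt1 and Raf1, alongside Hsp70 and Hsp90. Blots are representative of experiments run in triplicate.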

MCF7 [2] = experiment: Inhibition of HSP70 in human MCF7 cells assessed as reduction of Raf level at 0.6 to 10 uM after 24 hrs by Western blot analysis; format: cell-based; summary of the method: as §1
[3] = Selectivity ratio of EC50 for C57BL/6 mouse MEF to EC50 for human MCF-7 cells; format: ADME, cell-based; details: C57BL/6, mouse and human, mouse embryonic fibroblasts (MEF) versus MCF-7 cells; read-out: Ratio EC50
Summary of the method: (§2)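 Antiproliferative EC50 values measured by MTT assay in mouse embryonic fibroblasts and in the breast cancer line (MCF7 or MDA-MB-231), averaged over triplicate experiments, error SEM. Selectivity taken as the ratio of fibroblast EC50 to cancer-cell EC50.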

MCF7 [4] = experiment: Inhibition of HSP70 in human MCF7 cells assessed as induction of […] p53 level at 5 to 10 uM after 24 hrs by Western blot analysis; format: cell-based
Summary of the method: (§3)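 MCF7 and MDA-MB-231 cells treated for 24 h across a range of concentrations. Lysates Western blotted for p53, Akt1, Raf1, Hsp70 and Hsp90. Representative of triplicate experiments.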

MEF = experiment: Cytotoxicity against C57BL/6 mouse MEF assessed as growth inhibition after 72 hrs by MTT assay; format: cell-based; details: C57BL/6, MEF
Summary of the method: (§4)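 Antiproliferative activity measured by MTT assay. EC50 is the average of triplicate experiments, with error as SEM.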

MDA-MB-231 [5] = experiment: Cytotoxicity against human MDA-MB-231 cells assessed as growth inhibition after 72 hrs by MTT assay; format: functional, cell-based; details: MDA-MB-231, 72 h; summary of the method: as §4
MCF7 [6] = experiment: Upregulation of Hsp90 protein expression in human MCF7 cells at 0.6 to 10 uM after 24 hrs by Western blot analysis; format: functional, cell-based; summary of the method: as §3
MDA-MB-231 [7] = experiment: Upregulation of Hsp90 protein expression in human MDA-MB-231 cells at 0.6 to 10 uM after 24 hrs by Western blot analysis; format: functional, cell-based; summary of the method: as §3
MCF7 [8] = experiment: Inhibition of HSP70 in human MCF7 cells assessed as reduction of Akt1 level at 0.6 to 10 uM after 24 hrs by Western blot analysis; format: cell-based; summary of the method: as §1
MDA-MB-231 [9] = experiment: Upregulation of Hsp70 protein expression in human MDA-MB-231 cells at 0.6 to 10 uM after 24 hrs by Western blot analysis; format: functional, cell-based; summary of the method: as §3
MCF7 [10] = experiment: Cytotoxicity against human MCF7 cells assessed as growth inhibition after 72 hrs by MTT assay; format: functional, cell-based; details: MCF7, 72 h; summary of the method: as §4
[11] = Half life in mouse liver microsomes at 1 uM incubated for 15 mins prior to beta-NADPH addition by LC-MS/MS analysis; format: ADME, Microsome; details: microsomes, 0.25 h, 1 µM
Summary of the method: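 Compounds at 1 μM incubated with mouse liver microsomes. Degradation followed by LC–MS and reported as half-life.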

MCF7 [12] = experiment: Upregulation of Hsp70 protein expression in human MCF7 cells at 0.6 to 10 uM after 24 hrs by Western blot analysis; format: functional, cell-based; summary of the method: as §3
[13] = Selectivity ratio of EC50 for C57BL/6 mouse MEF to EC50 for human MDA-MB-231 cells; format: ADME; details: C57BL/6, mouse and human, mouse embryonic fibroblasts (MEF) versus MDA-MB-231 cells; summary of the method: as §2
MDA-MB-231 [14] = experiment: Inhibition of HSP70 in human MDA-MB-231 cells assessed as reduction of Raf level at 0.6 to 10 uM after 24 hrs by Western blot analysis; format: cell-based; summary of the method: as §1

Which results are given for `CCn1c(=O)/c(=C2\Sc3cccc(F)c3N2C)s/c1=C\c1scc[n+]1Cc1ccccc1.[Cl-]`?
inhibition (MDA-MB-231 [1]): 25%; inhibition (MCF7 [2]): 25%; selectivity ratio [3]: 8; inhibition (MCF7 [4]): Active; EC50 (MEF): 8300 nM; EC50 (MDA-MB-231 [5]): 400 nM; Activity (MCF7 [6]): inactive; Activity (MDA-MB-231 [7]): inactive; inhibition (MCF7 [8]): 25%; Activity (MDA-MB-231 [9]): inactive; EC50 (MCF7 [10]): 1000 nM; t1/2 [11]: ND(Insoluble); Activity (MCF7 [12]): inactive; selectivity ratio [13]: 21; inhibition (MDA-MB-231 [14]): 25%
